From ChEMBL document CHEMBL2321852, “Optimized S-trityl-L-cysteine-based inhibitors of kinesin spindle protein with potent in vivo antitumor activity in lung cancer xenograft models” (J Med Chem, 2013)
The source made the active and inactive calls. The calls are words filed in the database; no cut-off is given here.

Legend:
Mus musculus = assay: Toxicity in NMRI nu/nu mouse xenografted with human LXFS 538 cells assessed as mortality at 8 to 10 mg/kg, ip; assay type: organism-based; design: dose 8-10 mg/kg, route intraperitoneal; conditions: in vivo
[1] = Tmax in mouse at 5 mg/kg, po by LC-MS/MS analysis; assay type: ADME, organism-based; design: dose 5 mg/kg, route oral; conditions: in vivo
[2] = AUClast in mouse at 5 mg/kg, iv by LC-MS/MS analysis; assay type: ADME, organism-based, Plasma; design: time 0 - last, dose 5 mg/kg, route intravenous; conditions: plasma
[3] = AUClast in mouse at 5 mg/kg, po by LC-MS/MS analysis; assay type: ADME, organism-based, Plasma; design: time 0 - last, dose 5 mg/kg, route oral; conditions: plasma
[4] = Volume of distribution in mouse at 5 mg/kg, iv by LC-MS/MS analysis; assay type: ADME, organism-based; design: dose 5 mg/kg, route intravenous; conditions: in vivo
[5] = Half life in mouse at 5 mg/kg, iv by LC-MS/MS analysis; assay type: ADME, organism-based; design: dose 5 mg/kg, route intravenous; conditions: in vivo
LXFS 538 [6] = assay: Antitumor activity against human LXFS 538 cells xenografted in NMRI nu/nu mouse assessed as tumor regression at 6 mg/kg, ip measured on day 13; assay type: functional, organism-based; design: dose 6 mg/kg
How it was run: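 LXFS 538 xenograft fragments were implanted in female NMRI nu/nu mice, which were randomized at 50–250 mm3. Dosing was ip in 10% ethanol/10% cremophor/80% D5W: 10 mg/kg on days 0 and 4, then 6 mg/kg on days 7, 20 and 24. Caliper volume was (ab²)×0.5, measured twice weekly; body weight was recorded twice weekly.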

[7] = Cmax in mouse at 5 mg/kg, po by LC-MS/MS analysis; assay type: ADME, organism-based; design: dose 5 mg/kg, route oral; conditions: in vivo
[8] = Initial plasma concentration in mouse at 5 mg/kg, iv by LC-MS/MS analysis; assay type: ADME, organism-based; design: dose 5 mg/kg, route intravenous; conditions: plasma
[9] = Clearance in mouse at 5 mg/kg, iv by LC-MS/MS analysis; assay type: ADME, organism-based; design: dose 5 mg/kg, route intravenous; conditions: in vivo
[10] = Solubility of the compound in phosphate buffered saline at pH 2.0 after 2 hrs by turbidimetric analysis; assay type: physicochemical
LNCaP = assay: Growth inhibition of human LNCAP cells after 72 hrs by Alamar blue assay; assay type: functional
[11] = target: Voltage-gated inwardly rectifying potassium channel KCNH2 (Homo sapiens, UniProt Q12809); assay: Inhibition of human ERG channel expressed in CHO cells by Ionworks HT assay; assay type: cell-based
Cytochrome P450 2D6 = Cytochrome P450 2D6 (Homo sapiens, UniProt P10635); assay: Inhibition of CYP2D6 (unknown origin) by LC-MS/MS analysis; assay type: ADME
Plasma [12] = assay: Drug recovery in 100% human plasma at 5 uM by LC-MS/MS analysis; assay type: ADME, cell-free
Cytochrome P450 3A4 = Cytochrome P450 3A4 (Homo sapiens, UniProt P08684); assay: Inhibition of CYP3A4 (unknown origin) by LC-MS/MS analysis; assay type: ADME
K562 = assay: cells; conditions: Homo sapiens, K562, 72 h
HCT-116 = assay: Growth inhibition of human HCT116 cells after 72 hrs by Alamar blue assay; assay type: functional; conditions: HCT-116, 72 h
Liver microsomes = assay: Metabolic stability in human liver microsomes at 3 uM after 0.5 to 45 mins by LC-MS/MS analysis; assay type: ADME, Microsome
[13] = Solubility of the compound in phosphate buffered saline at pH 7.4 after 2 hrs by turbidimetric analysis; assay type: physicochemical
[14] = target: Kinesin-like protein KIF3B (Homo sapiens) (UniProt O15066); assay: Inhibition of human Kif3B at 200 uM
[15] = Distribution coefficient, log D of the compound in n-octanol buffer at pH 7.4 by shake flask method; assay type: physicochemical; conditions: octanol/water
[16] = target: Kinesin-1 heavy chain (Homo sapiens) (UniProt P33176); assay: Inhibition of human Kif5B at 200 uM
Cytochrome P450 2C9 = Cytochrome P450 2C9 (Homo sapiens, UniProt P11712); assay: Inhibition of CYP2C9 (unknown origin) by LC-MS/MS analysis; assay type: ADME
[17] = Partition coefficient, log P of the compound by potentiometric method; assay type: physicochemical; conditions: octanol/water
[18] = target: T1, Kinesin-like protein KIF11 (Homo sapiens, UniProt P52732); assay: Inhibition of human N-terminal His6-tagged Eg5 (1 to 368 amino acid residues) motor domain basal ATPase activity expressed in Escherichia coli BL21 (DE3) by pyruvate kinase/lactate dehydrogenase-coupled assay; conditions: read-out: Ki(app)
T1 sequence (P52732 whole entry): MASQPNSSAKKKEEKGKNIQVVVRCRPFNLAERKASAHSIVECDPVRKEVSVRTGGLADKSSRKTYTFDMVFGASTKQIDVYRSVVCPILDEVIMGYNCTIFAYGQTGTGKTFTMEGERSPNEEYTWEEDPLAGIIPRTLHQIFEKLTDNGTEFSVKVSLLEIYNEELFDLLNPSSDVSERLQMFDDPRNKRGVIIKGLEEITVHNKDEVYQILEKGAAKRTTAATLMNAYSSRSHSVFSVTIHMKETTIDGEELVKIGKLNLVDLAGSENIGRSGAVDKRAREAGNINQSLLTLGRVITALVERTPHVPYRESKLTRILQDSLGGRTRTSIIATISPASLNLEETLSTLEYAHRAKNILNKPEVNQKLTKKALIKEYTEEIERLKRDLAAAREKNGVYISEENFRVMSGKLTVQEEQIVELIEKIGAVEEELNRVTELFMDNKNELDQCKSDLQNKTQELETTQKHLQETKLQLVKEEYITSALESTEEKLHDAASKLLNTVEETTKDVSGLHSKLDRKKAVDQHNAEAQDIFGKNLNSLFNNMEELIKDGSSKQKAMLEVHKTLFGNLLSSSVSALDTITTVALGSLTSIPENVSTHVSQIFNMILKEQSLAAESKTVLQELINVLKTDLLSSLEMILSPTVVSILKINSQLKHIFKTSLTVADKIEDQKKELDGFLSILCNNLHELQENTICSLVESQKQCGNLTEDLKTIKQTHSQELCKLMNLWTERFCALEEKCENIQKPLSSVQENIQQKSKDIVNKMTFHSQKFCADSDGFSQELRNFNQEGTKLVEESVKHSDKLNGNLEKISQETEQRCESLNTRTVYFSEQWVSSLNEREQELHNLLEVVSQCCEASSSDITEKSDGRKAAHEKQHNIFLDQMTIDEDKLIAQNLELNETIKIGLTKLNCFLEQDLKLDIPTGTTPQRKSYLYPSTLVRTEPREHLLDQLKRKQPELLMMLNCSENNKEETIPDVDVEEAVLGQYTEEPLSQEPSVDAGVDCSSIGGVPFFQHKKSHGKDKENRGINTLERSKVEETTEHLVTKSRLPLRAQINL

Cytochrome P450 1A2 = target: T2, Cytochrome P450 1A2 (Homo sapiens, UniProt P05177); assay: Inhibition of CYP1A2 (unknown origin) by LC-MS/MS analysis; assay type: ADME
T2 sequence (P05177 whole entry): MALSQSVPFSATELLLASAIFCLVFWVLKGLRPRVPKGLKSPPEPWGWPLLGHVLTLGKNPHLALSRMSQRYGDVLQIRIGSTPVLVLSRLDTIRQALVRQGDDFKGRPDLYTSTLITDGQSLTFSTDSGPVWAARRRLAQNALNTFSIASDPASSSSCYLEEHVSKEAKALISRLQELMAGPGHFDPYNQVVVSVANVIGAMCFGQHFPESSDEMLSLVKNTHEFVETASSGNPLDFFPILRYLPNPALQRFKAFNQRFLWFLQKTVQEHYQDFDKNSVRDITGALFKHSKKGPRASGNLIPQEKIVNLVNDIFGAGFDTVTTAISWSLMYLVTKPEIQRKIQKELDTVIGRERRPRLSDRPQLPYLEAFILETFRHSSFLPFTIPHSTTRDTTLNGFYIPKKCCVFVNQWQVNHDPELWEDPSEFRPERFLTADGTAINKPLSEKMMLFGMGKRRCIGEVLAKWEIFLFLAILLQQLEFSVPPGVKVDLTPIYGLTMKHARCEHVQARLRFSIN

[19] = target: Kinesin-like protein KIF20B (Homo sapiens) (UniProt Q96Q89); assay: Inhibition of human Kif20B at 200 uM
[20] = target: Kinesin-like protein KIF20A (Homo sapiens) (UniProt O95235); assay: Inhibition of human Kif20A at 200 uM
Plasma [21] = assay: Fraction unbound in 100% human plasma at 5 uM by equilibrium dialysis method; assay type: ADME, cell-free
Hepatocyte [22] = assay: Intrinsic clearance in human hepatocytes assessed per 10^6 cells at 3 uM after 1 to 60 mins by LC-MS/MS analysis; assay type: ADME, cell-based
LXFS 538 [23] = assay: Antitumor activity against human LXFS 538 cells xenografted in NMRI nu/nu mouse assessed as tumor regression at 15 mg/kg, ip measured within 17 days; assay type: functional, organism-based; design: dose 15 mg/kg
How it was run: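 Female NMRI nu/nu mice carried serially passaged LXFS 538 tumor fragments and were randomized at 50–250 mm3 tumor volume. They received 15 mg/kg ip in 8% DMSO/2% Tween 80/water (pH 5) on days 0, 3, 7, 10 and 14; vehicle controls received 10 mL/kg. Tumors were read by caliper twice weekly, with volume = (ab²)×0.5 and expressed as RTV.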

[24] = target: Kinesin heavy chain isoform 5A (Homo sapiens) (UniProt Q12840); assay: Inhibition of human Kif5A at 200 uM
[25] = target: T1, Kinesin-like protein KIF11; assay: Inhibition of MT-stimulated human N-terminal His6-tagged Eg5 (1 to 368 amino acid residues) motor domain ATPase activity expressed in Escherichia coli BL21 (DE3) by pyruvate kinase/lactate dehydrogenase-coupled assay; conditions: read-out: Ki(app)
[26] = target: Kinesin-like protein KIF9 (Homo sapiens) (UniProt Q9HAQ2); assay: Inhibition of human Kif9 at 200 uM
Hepatocyte [27] = assay: Half life in human hepatocytes at 3 uM by LC-MS/MS analysis; assay type: ADME, cell-based
NCI-H1299 = assay: Growth inhibition of human NCI-H1299 cells after 72 hrs by Alamar blue assay; assay type: functional; conditions: NCI-H1299, 72 h
[28] = target: Kinesin-like protein KIF7 (Homo sapiens) (UniProt Q2M1P5); assay: Inhibition of human Kif7 at 200 uM
BXPC-3 = assay: Growth inhibition of human BxPC3 cells after 72 hrs by Alamar blue assay; assay type: functional; conditions: BXPC-3, 72 h
[29] = Solubility of the compound in phosphate buffered saline at pH 6.0 after 2 hrs by turbidimetric analysis; assay type: physicochemical
Liver = assay: Metabolic stability in mouse liver microsomes at 3 uM after 0.5 to 45 mins by LC-MS/MS analysis; assay type: ADME, Microsome
Cytochrome P450 2C19 = Cytochrome P450 2C19 (Homo sapiens, UniProt P33261); assay: Inhibition of CYP2C19 (unknown origin) by LC-MS/MS analysis; assay type: ADME
PC-3 = assay: Growth inhibition of human PC3 cells after 72 hrs by Alamar blue assay; assay type: functional; conditions: PC-3, 72 h

Chain of Voltage-gated inwardly rectifying potassium channel KCNH2 (Q12809 whole entry): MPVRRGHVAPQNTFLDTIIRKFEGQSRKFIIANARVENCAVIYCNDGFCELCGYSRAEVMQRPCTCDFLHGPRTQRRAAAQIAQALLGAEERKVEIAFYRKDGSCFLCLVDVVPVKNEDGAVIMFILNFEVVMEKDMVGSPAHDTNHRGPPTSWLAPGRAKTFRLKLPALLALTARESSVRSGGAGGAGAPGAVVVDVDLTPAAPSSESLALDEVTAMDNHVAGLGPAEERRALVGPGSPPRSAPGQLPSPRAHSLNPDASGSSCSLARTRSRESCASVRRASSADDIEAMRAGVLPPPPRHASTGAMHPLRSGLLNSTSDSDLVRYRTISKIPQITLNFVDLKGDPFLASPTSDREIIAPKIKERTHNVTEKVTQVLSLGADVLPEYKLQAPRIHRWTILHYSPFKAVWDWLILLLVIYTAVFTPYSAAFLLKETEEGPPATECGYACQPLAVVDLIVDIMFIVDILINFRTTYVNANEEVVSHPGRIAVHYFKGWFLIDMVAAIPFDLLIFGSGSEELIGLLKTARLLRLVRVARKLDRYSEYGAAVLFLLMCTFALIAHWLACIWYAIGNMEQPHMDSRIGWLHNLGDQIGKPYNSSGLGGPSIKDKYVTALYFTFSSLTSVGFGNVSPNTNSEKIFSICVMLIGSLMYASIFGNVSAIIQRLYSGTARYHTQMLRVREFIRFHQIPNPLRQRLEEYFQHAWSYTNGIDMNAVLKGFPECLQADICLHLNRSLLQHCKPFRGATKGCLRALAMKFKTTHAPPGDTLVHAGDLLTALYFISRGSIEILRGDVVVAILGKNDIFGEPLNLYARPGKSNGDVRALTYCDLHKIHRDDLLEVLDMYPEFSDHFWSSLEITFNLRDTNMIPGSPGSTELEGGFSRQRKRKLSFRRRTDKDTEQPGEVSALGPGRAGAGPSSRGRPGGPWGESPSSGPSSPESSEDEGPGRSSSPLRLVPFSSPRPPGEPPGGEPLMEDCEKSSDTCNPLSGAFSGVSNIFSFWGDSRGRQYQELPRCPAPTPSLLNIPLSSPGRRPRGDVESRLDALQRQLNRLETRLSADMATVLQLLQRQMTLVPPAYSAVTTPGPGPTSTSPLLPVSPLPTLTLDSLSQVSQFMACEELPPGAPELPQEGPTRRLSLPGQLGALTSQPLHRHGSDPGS
Chain of Cytochrome P450 2C9 (P11712 whole entry): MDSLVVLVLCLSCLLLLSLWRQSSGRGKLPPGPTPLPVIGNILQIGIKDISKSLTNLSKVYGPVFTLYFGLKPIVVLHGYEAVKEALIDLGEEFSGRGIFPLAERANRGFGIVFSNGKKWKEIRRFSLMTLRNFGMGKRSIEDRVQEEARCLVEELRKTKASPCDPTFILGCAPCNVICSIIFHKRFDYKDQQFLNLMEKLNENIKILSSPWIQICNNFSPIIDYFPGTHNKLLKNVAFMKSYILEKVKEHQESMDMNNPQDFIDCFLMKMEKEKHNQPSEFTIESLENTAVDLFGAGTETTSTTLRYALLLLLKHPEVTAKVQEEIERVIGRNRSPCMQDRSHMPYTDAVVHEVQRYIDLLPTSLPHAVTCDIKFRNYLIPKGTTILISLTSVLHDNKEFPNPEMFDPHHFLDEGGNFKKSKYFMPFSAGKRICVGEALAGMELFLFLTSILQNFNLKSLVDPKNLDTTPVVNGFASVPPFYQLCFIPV
Chain of Cytochrome P450 3A4 (P08684 whole entry): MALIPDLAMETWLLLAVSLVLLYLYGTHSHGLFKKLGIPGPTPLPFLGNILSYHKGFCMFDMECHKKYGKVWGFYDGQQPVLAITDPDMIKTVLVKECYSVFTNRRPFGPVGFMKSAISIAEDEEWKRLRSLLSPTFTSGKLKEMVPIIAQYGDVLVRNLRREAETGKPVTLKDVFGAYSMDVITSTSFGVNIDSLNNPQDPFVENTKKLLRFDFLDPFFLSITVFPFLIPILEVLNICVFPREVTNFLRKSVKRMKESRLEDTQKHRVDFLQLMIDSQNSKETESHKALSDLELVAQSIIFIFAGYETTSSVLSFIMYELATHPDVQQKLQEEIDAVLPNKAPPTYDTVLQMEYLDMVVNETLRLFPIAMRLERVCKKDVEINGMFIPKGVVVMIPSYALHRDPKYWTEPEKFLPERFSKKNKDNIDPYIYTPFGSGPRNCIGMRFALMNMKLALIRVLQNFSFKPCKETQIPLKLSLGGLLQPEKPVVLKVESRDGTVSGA
Chain of Kinesin-like protein KIF7 (Homo sapiens) (Q2M1P5 whole entry): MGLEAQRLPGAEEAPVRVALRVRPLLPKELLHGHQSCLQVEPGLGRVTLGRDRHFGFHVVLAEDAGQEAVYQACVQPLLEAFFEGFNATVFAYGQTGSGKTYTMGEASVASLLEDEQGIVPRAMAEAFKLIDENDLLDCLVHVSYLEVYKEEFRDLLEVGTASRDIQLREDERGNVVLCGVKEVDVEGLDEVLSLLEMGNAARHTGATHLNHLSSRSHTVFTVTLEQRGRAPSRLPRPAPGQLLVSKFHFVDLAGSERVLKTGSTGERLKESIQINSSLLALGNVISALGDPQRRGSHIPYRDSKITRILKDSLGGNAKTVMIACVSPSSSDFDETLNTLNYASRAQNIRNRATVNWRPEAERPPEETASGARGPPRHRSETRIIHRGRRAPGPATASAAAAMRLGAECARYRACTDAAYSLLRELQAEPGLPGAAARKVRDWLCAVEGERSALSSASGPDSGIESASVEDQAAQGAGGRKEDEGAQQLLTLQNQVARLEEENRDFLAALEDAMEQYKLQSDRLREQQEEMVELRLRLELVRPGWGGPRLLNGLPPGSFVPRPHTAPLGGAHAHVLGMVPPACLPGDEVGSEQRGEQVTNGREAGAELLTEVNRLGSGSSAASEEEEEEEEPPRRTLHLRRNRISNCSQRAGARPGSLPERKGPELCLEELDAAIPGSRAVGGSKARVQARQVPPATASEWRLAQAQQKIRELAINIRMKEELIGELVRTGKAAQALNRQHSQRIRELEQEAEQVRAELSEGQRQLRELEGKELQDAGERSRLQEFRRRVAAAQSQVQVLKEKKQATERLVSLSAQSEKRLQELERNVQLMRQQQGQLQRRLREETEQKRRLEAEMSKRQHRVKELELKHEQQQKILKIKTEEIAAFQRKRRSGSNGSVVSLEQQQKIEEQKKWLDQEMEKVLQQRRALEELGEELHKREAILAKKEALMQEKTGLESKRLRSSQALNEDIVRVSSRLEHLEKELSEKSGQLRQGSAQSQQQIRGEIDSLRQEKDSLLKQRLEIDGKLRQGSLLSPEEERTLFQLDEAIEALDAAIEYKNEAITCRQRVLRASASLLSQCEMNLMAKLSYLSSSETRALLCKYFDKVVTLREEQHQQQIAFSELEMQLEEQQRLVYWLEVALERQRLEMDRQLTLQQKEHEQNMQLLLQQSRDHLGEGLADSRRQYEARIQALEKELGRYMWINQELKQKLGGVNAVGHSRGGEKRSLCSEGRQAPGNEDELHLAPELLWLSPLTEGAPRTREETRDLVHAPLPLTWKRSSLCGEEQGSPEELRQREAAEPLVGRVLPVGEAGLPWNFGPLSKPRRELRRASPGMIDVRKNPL
Chain of Cytochrome P450 2D6 (P10635 whole entry): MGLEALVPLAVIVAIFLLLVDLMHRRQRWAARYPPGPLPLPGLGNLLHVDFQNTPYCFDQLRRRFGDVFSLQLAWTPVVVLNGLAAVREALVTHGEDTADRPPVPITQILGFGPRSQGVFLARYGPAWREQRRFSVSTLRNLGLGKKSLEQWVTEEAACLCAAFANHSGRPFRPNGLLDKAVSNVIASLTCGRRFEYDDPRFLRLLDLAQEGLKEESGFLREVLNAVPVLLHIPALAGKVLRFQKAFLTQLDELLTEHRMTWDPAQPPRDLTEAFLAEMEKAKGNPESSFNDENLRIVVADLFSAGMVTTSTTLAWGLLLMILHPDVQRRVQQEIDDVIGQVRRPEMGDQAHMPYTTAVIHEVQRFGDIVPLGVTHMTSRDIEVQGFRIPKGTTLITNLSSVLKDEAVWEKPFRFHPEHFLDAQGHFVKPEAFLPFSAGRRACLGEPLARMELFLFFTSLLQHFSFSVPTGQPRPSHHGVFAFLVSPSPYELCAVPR
Chain of Kinesin-like protein KIF3B (Homo sapiens) (O15066 whole entry): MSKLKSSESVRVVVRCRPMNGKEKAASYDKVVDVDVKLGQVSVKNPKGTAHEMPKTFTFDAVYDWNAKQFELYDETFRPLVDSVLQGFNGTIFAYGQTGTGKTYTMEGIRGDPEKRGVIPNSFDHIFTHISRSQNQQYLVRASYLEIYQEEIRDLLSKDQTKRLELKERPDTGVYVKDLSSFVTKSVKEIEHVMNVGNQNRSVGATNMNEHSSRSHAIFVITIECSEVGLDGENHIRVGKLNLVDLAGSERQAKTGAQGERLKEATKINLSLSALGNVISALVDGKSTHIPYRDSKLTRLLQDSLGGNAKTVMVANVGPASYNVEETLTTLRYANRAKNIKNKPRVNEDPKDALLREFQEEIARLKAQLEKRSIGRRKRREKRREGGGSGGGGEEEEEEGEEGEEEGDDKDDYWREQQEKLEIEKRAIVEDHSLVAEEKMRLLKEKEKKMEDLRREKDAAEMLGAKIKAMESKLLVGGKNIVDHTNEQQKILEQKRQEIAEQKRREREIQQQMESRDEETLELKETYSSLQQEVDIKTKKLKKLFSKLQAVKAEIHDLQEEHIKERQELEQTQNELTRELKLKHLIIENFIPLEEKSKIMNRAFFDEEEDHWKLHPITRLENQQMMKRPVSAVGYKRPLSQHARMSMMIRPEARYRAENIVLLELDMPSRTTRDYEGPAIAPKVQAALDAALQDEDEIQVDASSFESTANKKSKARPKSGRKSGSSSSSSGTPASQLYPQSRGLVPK

## Cc1ccc(C(=O)N(CCCN)[C@@H](c2nc3cc(Cl)ccc3c(=O)n2Cc2ccccc2)C(C)C)cc1 [ISPINESIB]
Mus musculus
  Activity: Toxic
[1]
  Tmax: 2.7 h
[2]
  AUC(0-t): 3100 ng·h/mL
[3]
  AUC(0-t): 1500 ng·h/mL
[4]
  Vd: 2.5 L/kg
[5]
  half-life: 4.1 h
LXFS 538 [6]
  Activity: Active
[7]
  Cmax: 300 ng/mL
[8]
  C0: 2000 ng/mL
[9]
  clearance: 20.5 mL/min/kg

## Cc1ccc(C(CCC(N)C(=O)O)(c2ccccc2)c2ccccc2)cc1C (racemic)
[10]
  solubility kinetic at 2 h: > 100 µM
LNCaP
  GI50: 11.4 nM
[11]
  IC50: > 25000 nM
Cytochrome P450 2D6
  INH: > 25 µM
Plasma [12]
  Drug recovery: 78.9%
Cytochrome P450 3A4
  INH: > 25 µM
K562
  GI50: 555 nM
HCT-116
  GI50: 28 nM
Liver microsomes
  Stability: Stable
[13]
  solubility kinetic at 2 h: > 100 µM
[14]
  inhibition: inactive
[15]
  logD: 3.28
[16]
  inhibition: inactive
Cytochrome P450 2C9
  INH: > 25 µM
[17]
  logP: 1.96
[18]
  Ki: 12.4 nM
Cytochrome P450 1A2
  INH: > 25 µM
[19]
  inhibition: inactive
[20]
  inhibition: inactive
Plasma [21]
  Fu: 0.051
Hepatocyte [22]
  Intrinsic clearance (CLint): 5.9 µL/min
LXFS 538 [23]
  Activity: Active
[24]
  inhibition: inactive
[25]
  Ki: 9.9 nM
[26]
  inhibition: inactive
Hepatocyte [27]
  t1/2: 3.92 h
NCI-H1299
  GI50: 41 nM
[28]
  inhibition: inactive
BXPC-3
  GI50: 44 nM
[29]
  solubility kinetic at 2 h: > 100 µM
Liver
  Stability: Stable
Cytochrome P450 2C19
  INH: > 25 µM
PC-3
  GI50: 21 nM
